Assay type in all cases: ADME
The target in series [1] is T1, Cytochrome P450 4F2 (Homo sapiens, UniProt P78329).
T1 sequence (P78329 whole entry): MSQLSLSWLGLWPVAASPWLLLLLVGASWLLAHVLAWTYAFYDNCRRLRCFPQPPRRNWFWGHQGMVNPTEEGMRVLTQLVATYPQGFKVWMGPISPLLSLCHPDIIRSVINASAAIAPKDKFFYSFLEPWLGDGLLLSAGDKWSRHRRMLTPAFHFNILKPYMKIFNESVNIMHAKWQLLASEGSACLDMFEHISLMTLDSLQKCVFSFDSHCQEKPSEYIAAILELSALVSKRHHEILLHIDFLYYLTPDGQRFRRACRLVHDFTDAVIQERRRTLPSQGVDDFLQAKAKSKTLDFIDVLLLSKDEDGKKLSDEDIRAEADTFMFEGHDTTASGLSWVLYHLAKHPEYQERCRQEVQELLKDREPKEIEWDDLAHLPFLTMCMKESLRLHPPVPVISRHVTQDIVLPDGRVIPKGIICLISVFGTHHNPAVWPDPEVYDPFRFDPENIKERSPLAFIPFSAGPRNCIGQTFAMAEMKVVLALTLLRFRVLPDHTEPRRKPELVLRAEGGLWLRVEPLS
As to the kind of experiment: Drug level in human liver microsomes treated with BSA bound d6-alpha-tocopheryl quinone assessed as CYP4F2-mediated compound formation at 4.4 mM preincubated for 10 mins followed by NADPH addition measured after 20 mins by LS-MS analysis. A digest of the protocol: (§1)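 Pooled human liver microsomes (20 mg/ml protein) in 100 mM KH2PO4 pH 7.2. d6-αTQ–BSA complex added from a 4.4 mM stock. Preincubated 10 min at 37 °C, then NADPH added to 1 mM final (NAD at 1 mM if used); 20 min at 37 °C, then chilled on ice. d0-ω-hydroxy-αTQ added as internal standard, extracted with ethyl acetate then hexanes:MTBE. Read-out by positive-ion C18 LC-MS.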
On the technique in general: Liver microsomes are vesicles of endoplasmic reticulum, rich in cytochrome P450 enzymes.

Series [2] addresses T1, Cytochrome P450 4F2. Put plainly: Drug level assessed as recombinant human CYP4F2 expressed in insect cell microsomes-mediated compound formation treated with BSA bound d6-alpha-tocopheryl quinone at 10 uM preincubated for 10 mins followed by NADPH addition measured after 20 mins in presence of recombinant human CYP reductase and cytochrome b5 by LS-MS analysis. The following applies: recombinant enzyme. Put shortly:
(§2)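 Insect cell microsomes co-expressing recombinant human CYP4F2, cytochrome b5 and NADPH P450 reductase (100 pmol CYP/mL) in 100 mM KH2PO4 pH 7.2 with d6-αTQ–BSA complex (10 μM). Preincubated 10 min at 37 °C, then NADPH added to 1 mM final; 20 min at 37 °C, then chilled on ice. Internal standard d0-ω-hydroxy-αTQ added, extracted with ethyl acetate then hexanes:MTBE. Products identified by reversed-phase C18 LC-MS retention time and mass spectra.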

Series [3] has as its target T1, Cytochrome P450 4F2. As to the kind of experiment: Drug level in human liver microsomes treated with BSA bound d6-alpha-tocopheryl quinone assessed as CYP4F2-mediated compound formation by measuring compound retention time at 4.4 mM preincubated for 10 mins followed by NADPH addition measured after 20 mins by LS-MS analysis. Put shortly: as §1
Series [4] addresses T1, Cytochrome P450 4F2. As to the kind of experiment: Drug level assessed as recombinant human CYP4F2 expressed in insect cell microsomes-mediated compound formation by measuring compound retention time treated with BSA bound d6-alpha-tocopheryl quinone at 10 uM preincubated for 10 mins followed by NADPH addition measured after 20 mins in presence of recombinant human CYP reductase and cytochrome b5 by LS-MS analysis. The note with it: recombinant enzyme. A digest of the protocol:
as §2

In the case of `[2H]C([2H])([2H])C1=C(C)C(=O)C(CC[C@](C)(O)CCC[C@H](C)CCC[C@H](C)CCCC(C)CO)=C(C([2H])([2H])[2H])C1=O` (stereo not given in full), the Drug metabolism result at Cytochrome P450 4F2 [1] and at Cytochrome P450 4F2 [2] was “Metabolite_Detected” in each case. Besides, the Retention_time at Cytochrome P450 4F2 [3] and on Cytochrome P450 4F2 [4] was 8.8 min in each case.
For `[2H]C([2H])([2H])C1=C(C)C(=O)C(CC[C@](C)(O)CCC[C@H](C)CCC[C@H](C)CCCC(C)C(=O)O)=C(C([2H])([2H])[2H])C1=O` (stereo not given in full), the Drug metabolism result on Cytochrome P450 4F2 [1] and on Cytochrome P450 4F2 [2] was “Metabolite_Detected” throughout. The Retention_time at Cytochrome P450 4F2 [3] is 7.1 min; on Cytochrome P450 4F2 [4], 7.42 min.
As for `[2H]C([2H])([2H])C1=C(C)C(=O)C(CC[C@](C)(O)CCC[C@H](C)CCC[C@H](C)CCCC(C)C)=C(C([2H])([2H])[2H])C1=O`, the Drug metabolism entry on Cytochrome P450 4F2 [1] is listed as “Metabolite_Detected”. Further, the Retention_time at Cytochrome P450 4F2 [3] worked out at 11.87 min.
